From ChEMBL document CHEMBL1123369, “Synthesis and structure-activity relationships of new arylfluoronaphthyridine antibacterial agents” (1986) come the findings set out here.

SMILES strings stand for the structures. Values after ≈ are worked out from the molar mass of the structure shown.

Holding throughout (type): functional
In assay [1] the test system is Mus musculus. The assay is described as follows: In vivo dose(sc) inhibiting systemic infections caused by Pseudomonas aeruginosa 5007 in mice. The procedure, abridged: (§1)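 CF-1 female mice, about 20 g. Infected ip with 0.5 mL of an 18-h BHI culture diluted in 5% hog gastric mucin to 100× LD₅₀. LD₅₀ set by 10-fold dilutions (Reed–Muench, day 6). Compound given in water or dilute NaOH, sc or po, total dose split at 1 and 5 h post-infection. At least 3 dose levels, 10 mice each. Deaths followed 6 days. ED₅₀ from day-6 cumulative mortality by trimmed Logit, with 95% confidence limits.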

The test system of assay [2] is Staphylococcus aureus. The assay is described as follows: In vitro antibacterial activity against Staphylococcus aureus CMX 686B. The procedure, abridged:
(§2)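 Twofold agar dilution in brain-heart infusion agar, test range 200 to 0.005 µg/mL, made from a 2000 µg/mL stock. Organisms grown overnight in BHI broth at 36 °C. About 10⁴ organisms inoculated per plate, then incubated 18 h at 36 °C. MIC taken as the lowest concentration giving no visible growth.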

For another assay, the system named is Acinetobacter sp. The assay is described as follows: In vitro antibacterial activity against Acinetobacter species CMX669. The procedure, abridged:
as §2

Assay [3] deals with Pseudomonas aeruginosa. The assay is described as follows: In vitro antibacterial activity against Pseudomonas aeruginosa K799/WT. The procedure, abridged:
as §2

In assay [4] the test system is Mus musculus. Nature of the assay: In vivo antibacterial activity against systemic infection caused by Staphylococcus aureus NCTC 10649 in mice.
The subject of a further assay is Klebsiella pneumoniae. Nature of the assay: In vitro antibacterial activity against Klebsiella pneumoniae 8045. The procedure, abridged:
as §2

The subject of assay [5] is Mus musculus. Nature of the assay: In vivo dose(po) inhibiting systemic infections caused by Escherichia coli Juhl in mice. The procedure, abridged: as §1
Assay [6] relates to Staphylococcus aureus. Nature of the assay: In vitro antibacterial activity against Staphylococcus aureus ATCC 6538P. The procedure, abridged:
as §2

A further assay relates to Streptococcus pyogenes. Nature of the assay: In vitro antibacterial activity against Streptococcus pyogenes 930. The procedure, abridged:
as §2

The subject of assay [7] is Mus musculus. The assay is described as follows: In vivo dose(po) inhibiting systemic infections caused by Pseudomonas aeruginosa 5007 in mice. The procedure, abridged:
as §1

Assay [8] deals with Mus musculus. The assay is described as follows: In vivo antibacterial activity against systemic infection caused by Escherichia coli Juhl in mice. The procedure, abridged:
as §1

The subject of assay [9] is Mus musculus. Nature of the assay: In vivo dose(sc) inhibiting systemic infections caused by Staphylococcus aureus NCTC 10649 in mice. The procedure, abridged:
as §1

Assay [10] has as its system Staphylococcus epidermidis. Nature of the assay: In vitro antibacterial activity against Staphylococcus epidermidis 3519. The procedure, abridged:
as §2

The test system of assay [11] is Mus musculus. The assay is described as follows: In vivo dose(po) inhibiting systemic infections caused by Staphylococcus aureus NCTC 10649 in mice. The procedure, abridged: as §1
For assay [12], the system named is Mus musculus. Nature of the assay: In vivo antibacterial activity against systemic infection caused by Pseudomonas aeruginosa 5007 in mice.
The test system of assay [13] is Mus musculus. Nature of the assay: In vivo dose(sc) inhibiting systemic infections caused by Escherichia coli Juhl in mice. The procedure, abridged: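 Female CF-1 mice (~20 g) infected ip with 0.5 mL of 18-h BHI culture of E. coli Juhl diluted in 5% (w/v) hog gastric mucin to 100 times LD50 (LD50 from 10-fold dilutions, day-6 mortality, Reed-Muench). Compound dissolved in water (HCl salt) or dilute NaOH then water, given sc split equally at 1 and 5 h post-infection. 10 mice per dose, ≥3 doses. Deaths recorded 6 days; ED50 from day-6 cumulative mortality by trimmed Logit.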

The subject of the next assay is Enterococcus faecium. Nature of the assay: In vitro antibacterial activity against Streptococcus faecium ATCC 8043. The procedure, abridged:
as §2

Another assay deals with Klebsiella aerogenes. The assay is described as follows: In vitro antibacterial activity against Enterobacter aerogenes ATCC 13048. The procedure, abridged:
as §2

Assay [14] relates to Pseudomonas aeruginosa. The assay is described as follows: In vitro antibacterial activity against Pseudomonas aeruginosa 5007. The procedure, abridged:
as §2

In assay [15] the test system is Mus musculus. Nature of the assay: In vivo antibacterial activity against systemic infection caused by Escherichia coli juhl in mice. The procedure, abridged: as §1
Assay [16] relates to Mus musculus. Nature of the assay: In vivo dose(po) inhibiting systemic infections caused by Pseudomonas aeruginosa 5007 in mice. The procedure, abridged:
as §1

Assay [17] relates to Mus musculus. The assay is described as follows: In vivo dose(po) inhibiting systemic infections caused by Escherichia coli Juhl in mice. The procedure, abridged: as §1
Assay [18] relates to Mus musculus. Nature of the assay: In vivo dose(sc) inhibiting systemic infections caused by Escherichia coli Juhl in mice. The procedure, abridged: as §1
Assay [19] has as its system Mus musculus. The assay is described as follows: In vivo dose(po) inhibiting systemic infections caused by Staphylococcus aureus NCTC 10649 in mice. The procedure, abridged: as §1
For assay [20], the system named is Mus musculus. The assay is described as follows: In vivo dose(sc) inhibiting systemic infections caused by Staphylococcus aureus NCTC 10649 in mice. The procedure, abridged: as §1
The next assay relates to Escherichia coli. Nature of the assay: In vitro antibacterial activity against Escherichia coli Juhl. The procedure, abridged: as §2
The test system of assay [21] is Mus musculus. Nature of the assay: In vivo dose(sc) inhibiting systemic infections caused by Pseudomonas aeruginosa 5007 in mice. The procedure, abridged:
as §1

Assay [22] deals with Mus musculus. The assay is described as follows: In vivo antibacterial activity against systemic infection caused by Staphylococcus aureus NCTC 10649 in mice. The procedure, abridged:
as §1

For assay [23], the system named is Mus musculus. The assay is described as follows: In vivo antibacterial activity against systemic infection caused by Pseudomonas aeruginosa 5007 in mice. The procedure, abridged: as §1

The term ED50 denotes the midpoint of the dose-response relation. By MIC is commonly meant the least concentration at which growth counts as inhibited. A higher MIC goes with a less susceptible organism.

Turning to `O=C(O)c1cn(C2CC2)c2cc(N3CCNCC3)c(F)cc2c1=O` [CIPROFLOXACIN], the ED50 with Mus musculus [1] is 2.1 mg/kg; with Mus musculus [5], 1.9 mg/kg; in the assay on Mus musculus [7] it was 13.3 mg/kg; in the assay with Mus musculus [9], 1.6 mg/kg; in the assay with Mus musculus [11], 15.5 mg/kg; with Mus musculus [13], 0.2 mg/kg. Moreover, the MIC against Staphylococcus aureus [2] worked out at 0.39 µg/mL (≈ 1.18 µM); against Acinetobacter sp., 1.56 µg/mL (≈ 4.71 µM); against Pseudomonas aeruginosa [3], 0.1 µg/mL (≈ 0.302 µM); with Mus musculus [4] it was 0.25 µg/mL (≈ 0.754 µM); against Klebsiella pneumoniae, 0.02 µg/mL (≈ 0.0604 µM); in the assay on Staphylococcus aureus [6] it was 0.2 µg/mL (≈ 0.604 µM). The MIC with Streptococcus pyogenes is 0.39 µg/mL (≈ 1.18 µM); against Mus musculus [8], 0.02 µg/mL (≈ 0.0604 µM); in assay [10], 0.39 µg/mL (≈ 1.18 µM); against Mus musculus [12] it was 0.1 µg/mL (≈ 0.302 µM); against Enterococcus faecium it was 0.2 µg/mL (≈ 0.604 µM); with Klebsiella aerogenes it was 0.05 µg/mL (≈ 0.151 µM). The same compound had an MIC against Pseudomonas aeruginosa [14] of 0.1 µg/mL (≈ 0.302 µM).
Consider `NC1CCN(c2nc3c(cc2F)c(=O)c(C(=O)O)cn3-c2ccc(F)cc2F)C1` (centres undefined) [TOSUFLOXACIN], for which the MIC against Mus musculus [15] turned out to be 0.02 µg/mL (≈ 0.0495 µM); against Staphylococcus aureus [2], 0.05 µg/mL (≈ 0.124 µM); in the assay with Acinetobacter sp. it was 0.1 µg/mL (≈ 0.247 µM); against Pseudomonas aeruginosa [3], 0.39 µg/mL (≈ 0.965 µM); in the assay with Escherichia coli, 0.02 µg/mL (≈ 0.0495 µM); with Klebsiella pneumoniae it was 0.02 µg/mL (≈ 0.0495 µM). In addition, the MIC in the assay on Mus musculus [22] worked out at 0.03 µg/mL (≈ 0.0742 µM); with Mus musculus [23], 0.2 µg/mL (≈ 0.495 µM); in the assay with Staphylococcus aureus [6], 0.05 µg/mL (≈ 0.124 µM); in the assay on Streptococcus pyogenes, 0.2 µg/mL (≈ 0.495 µM); in [10] it was 0.1 µg/mL (≈ 0.247 µM); in the assay with Enterococcus faecium it was 0.2 µg/mL (≈ 0.495 µM). Also, the MIC was found to be 0.1 µg/mL (≈ 0.247 µM) with Klebsiella aerogenes and 0.2 µg/mL (≈ 0.495 µM) against Pseudomonas aeruginosa [14]. The ED50 is 4.9 mg/kg in the assay with Mus musculus [16]; 1.3 mg/kg in the assay on Mus musculus [17]; 0.2 mg/kg in the assay with Mus musculus [18]; 1.4 mg/kg in the assay on Mus musculus [19]; 0.2 mg/kg in the assay with Mus musculus [20]; 3.6 mg/kg in the assay on Mus musculus [21].
